According to ChEMBL document CHEMBL1126036, “Quinolone antibacterial agents. Synthesis and structure-activity relationships of a series of amino acid prodrugs of racemic and chiral 7-(3-amino-1-pyrrolidinyl)quinolones. Highly soluble quinolone prodrugs with in vivo pseudomonas activity” (J Med Chem, 1992):
≈ marks a conversion by molar mass, not a printed value.

How the values were obtained:
[1] = Solubility (in 0.1 N HCl); assay type: physicochemical; settings: read-out: S
Summary of the method: (§1)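 Solubility was measured either from HPLC peak areas at equilibrium or by a conventional weight-per-volume method. All solutions were held for 24 h before measurement.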

[2] = Solubility (at pH 4); assay type: physicochemical; settings: buffer, read-out: S; summary of the method: as §1
[3] = Solubility (at pH 7.4); assay type: physicochemical; settings: buffer, read-out: S; summary of the method: as §1
[4] = test system: Escherichia coli; assay: In vitro antibacterial activity against gram negative Escherichia coli Vogel.; assay type: functional
[5] = test system: Enterococcus faecalis; assay: In vitro antibacterial activity against gram positive Enterococcus faecalis MGH-2.; assay type: functional
[6] = biological target: DNA gyrase (Escherichia coli) (UniProt P0AES6+P0AES4); assay: In vitro concentration inhibiting DNA gyrase induced cleavage in Escherichia coli H560.; assay type: functional
Summary of the method: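 DNA gyrase test run as described in earlier work. The value is the drug concentration (µg/mL) needed to cause DNA cleavage.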

[7] = test system: Enterobacter cloacae; assay: In vitro antibacterial activity against gram negative Enterobacter cloacae MA 2646.; assay type: functional
[8] = test system: Klebsiella pneumoniae; assay: In vitro antibacterial activity against gram negative Klebsiella pneumoniae MGH-2.; assay type: functional
[9] = test system: Escherichia coli; assay: In vivo potency against acute systemic infection in mouse caused by Escherichia coli Vogel on oral administration by gavage.; assay type: functional; settings: read-out: PD50
Summary of the method: (§2)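 Acute systemic mouse infection. A single oral dose was given by gavage at the time of challenge. Potency is reported as the median protective dose (PD50, mg/kg), determined by earlier published methods.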

[10] = test system: Streptococcus pneumoniae; assay: In vivo potency against acute systemic infection in mouse caused by Streptococcus pneumoniae SV-1 on oral administration by gavage.; assay type: functional; settings: read-out: PD50; summary of the method: as §2
[11] = test system: Streptococcus pneumoniae; assay: In vivo potency against acute systemic infection in mouse caused by Streptococcus pneumoniae SV-1 on subcutaneous injection.; assay type: functional; settings: sc, read-out: PD50
Summary of the method: (§3)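 Acute systemic mouse infection. A single subcutaneous dose was injected at the time of challenge. Potency is reported as the median protective dose (PD50, mg/kg), determined by earlier published methods.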

[12] = test system: Escherichia coli; assay: In vivo potency against acute systemic infection in mouse caused by Escherichia coli vogel on subcutaneous injection.; assay type: functional; settings: sc, read-out: PD50; summary of the method: as §3
[13] = test system: Mus musculus; assay: In vivo potency against acute systemic infection in mouse caused by Pseudomonas aeruginosa UI-18 on oral administration by gavage.; assay type: functional; settings: read-out: PD50; summary of the method: as §2
[14] = test system: Mus musculus; assay: In vivo potency against acute systemic infection in mouse caused by Pseudomonas aeruginosa. UI-18. on subcutaneous injection.; assay type: functional; settings: sc, read-out: PD50; summary of the method: as §3
[15] = test system: Mus musculus; assay: In vivo potency against acute systemic infection in mouse caused by Streptococcus pyogenes C-203 on oral administration by gavage; assay type: functional; settings: read-out: PD50; summary of the method: as §2
[16] = test system: Mus musculus; assay: In vivo potency against acute systemic infection in mouse caused by Streptococcus pyogenes C-203 on subcutaneous injection; assay type: functional; settings: sc, read-out: PD50; summary of the method: as §3
[17] = test system: Pseudomonas aeruginosa; assay: In vitro antibacterial activity against gram negative Pseudomonas aeruginosa UI-18.; assay type: functional
[18] = test system: Providencia rettgeri; assay: In vitro antibacterial activity against gram negative Providencia rettgeri M-1771.; assay type: functional
[19] = test system: Staphylococcus aureus; assay: In vitro antibacterial activity against gram positive Staphylococcus aureus H-228.; assay type: functional
[20] = test system: Streptococcus pyogenes; assay: In vitro antibacterial activity against gram positive Streptococcus pyogenes C-203.; assay type: functional
[21] = test system: Staphylococcus aureus; assay: In vitro antibacterial activity against gram positive Staphylococcus aureus UC76.; assay type: functional
[22] = test system: Streptococcus pneumoniae; assay: In vitro antibacterial activity against gram positive Streptococcus pneumoniae SV-1.; assay type: functional
[23] = Aqueous solubility; assay type: physicochemical; settings: read-out: S; summary of the method: as §1
[24] = test system: Klebsiella pneumoniae; assay: In vitro antibacterial activity against gram negative Klebsiella pneumoniae. MGH-2; assay type: functional

SMILES: Cl.NC1CCN(c2c(F)cc3c(=O)c(C(=O)O)cn(C4CC4)c3c2F)C1 (stereo unspecified)
- solubility [1]: 3000 µg/mL
- solubility [2]: 2400 µg/mL
- solubility [3]: 80 µg/mL
- MIC [4]: 0.013 µg/mL
- MIC [5]: 0.05 µg/mL
- Cleavage [6]: 0.1 µg/mL
- MIC [7]: 0.025 µg/mL
- MIC [8]: 0.025 µg/mL
- ED50 [9]: 1 mg/kg
- ED50 [10]: 15 mg/kg
- ED50 [11]: 6 mg/kg
- ED50 [12]: 0.2 mg/kg
- ED50 [13]: 7 mg/kg
- ED50 [14]: 3 mg/kg
- ED50 [15]: 7 mg/kg
- ED50 [16]: 2 mg/kg
- MIC [17]: 0.05 µg/mL
- MIC [18]: 0.05 µg/mL
- MIC [19]: 0.025 µg/mL
- MIC [20]: 0.05 µg/mL
- MIC [21]: 0.006 µg/mL
- MIC [22]: 0.05 µg/mL
- solubility ([23]; water (aqueous)): 15000 µg/mL

SMILES: Cl.Nc1c(F)c(N2CC[C@H](N)C2)c(F)c2c1c(=O)c(C(=O)O)cn2C1CC1.O
- solubility [1]: 250 µg/mL
- solubility [2]: 2300 µg/mL
- solubility [3]: 50 µg/mL
- MIC [4]: 0.003 µg/mL
- MIC [5]: 0.025 µg/mL
- Cleavage [6]: 0.1 µg/mL
- MIC [7]: 0.003 µg/mL
- MIC [8]: 0.013 µg/mL
- ED50 [9]: 1.2 mg/kg
- ED50 [10]: 10 mg/kg
- ED50 [11]: 6 mg/kg
- ED50 [12]: 0.4 mg/kg
- ED50 [15]: 18 mg/kg
- ED50 [16]: 5.5 mg/kg
- MIC [17]: 0.025 µg/mL
- MIC [18]: 0.025 µg/mL
- MIC [19]: 0.006 µg/mL
- MIC [20]: 0.013 µg/mL
- MIC [21]: 0.003 µg/mL
- MIC [22]: 0.006 µg/mL
- solubility ([23]; water (aqueous)): 2500 µg/mL

SMILES: C[C@@H](N)C(=O)NC1CCN(c2nc3c(cc2F)c(=O)c(C(=O)O)cn3C2CC2)C1.Cl.O (stereo partly specified)
- solubility [1]: 189000 µg/mL
- solubility [2]: 262000 µg/mL
- MIC [4]: 0.8 µg/mL
- MIC [5]: 0.2 µg/mL
- Cleavage [6]: 2.5 µg/mL
- MIC [7]: 0.8 µg/mL
- MIC [24]: 0.8 µg/mL
- ED50 [9]: 22.5 mg/kg
- ED50 [10]: > 100 mg/kg
- ED50 [11]: 3 mg/kg
- ED50 [12]: 5.1 mg/kg
- MIC [17]: 1.6 µg/mL
- MIC [18]: 1.6 µg/mL
- MIC [19]: 0.4 µg/mL
- MIC [20]: 0.013 µg/mL
- MIC [21]: 0.05 µg/mL
- MIC [22]: 0.25 µg/mL
- solubility ([23]; pH 7.4 phosphate buffer): 60 µg/mL
- solubility ([23]; water (aqueous)): > 250000 µg/mL

SMILES: Cl.NC1CCN(c2cc3c(cc2F)c(=O)c(C(=O)O)cn3C2CC2)C1.O (stereo unspecified)
- MIC [4]: 0.025 µg/mL
- MIC [5]: 0.1 µg/mL
- Cleavage [6]: 0.1 µg/mL
- MIC [7]: 0.025 µg/mL
- MIC [8]: 0.05 µg/mL
- ED50 [9]: 3 mg/kg
- ED50 [10]: 43 mg/kg
- ED50 [11]: 4 mg/kg
- ED50 [12]: 0.5 mg/kg
- ED50 [13]: 49 mg/kg
- ED50 [14]: 5 mg/kg
- ED50 [15]: 97 mg/kg
- ED50 [16]: 11 mg/kg
- MIC [17]: 0.1 µg/mL
- MIC [18]: 0.1 µg/mL
- MIC [19]: 0.2 µg/mL
- MIC [20]: 0.1 µg/mL
- MIC [21]: 0.025 µg/mL
- MIC [22]: 0.1 µg/mL

SMILES: C[C@H](N)C(=O)N[C@H]1CCN(c2nc3c(cc2F)c(=O)c(C(=O)O)cn3C2CC2)C1.Cl.O
- solubility [1]: > 350000 µg/mL
- solubility [2]: > 350000 µg/mL
- MIC [4]: 0.8 µg/mL
- MIC [5]: 1.6 µg/mL
- Cleavage [6]: 5 µg/mL
- MIC [7]: 0.8 µg/mL
- MIC [24]: 1.6 µg/mL
- ED50 [9]: 1.3 mg/kg
- ED50 [10]: 25 mg/kg
- ED50 [11]: 12 mg/kg
- ED50 [12]: 0.4 mg/kg
- ED50 [13]: 3 mg/kg
- ED50 [14]: 2 mg/kg
- ED50 [15]: 22 mg/kg
- ED50 [16]: 10 mg/kg
- MIC [17]: 3.1 µg/mL
- MIC [18]: 3.1 µg/mL
- MIC [19]: 3.1 µg/mL
- MIC [20]: 0.8 µg/mL
- MIC [21]: 0.8 µg/mL
- MIC [22]: 0.8 µg/mL
- solubility ([23]; pH 7.4 phosphate buffer): 20 µg/mL
- solubility ([23]; water (aqueous)): > 350000 µg/mL

SMILES: N[C@@H]1CCN(c2nc3c(cc2F)c(=O)c(C(=O)O)cn3C2CC2)C1
- MIC [4]: 0.013 µg/mL (≈ 0.0391 µM)
- MIC [5]: 0.2 µg/mL (≈ 0.602 µM)
- Cleavage [6]: 0.5 µg/mL
- MIC [7]: 0.025 µg/mL (≈ 0.0752 µM)
- MIC [24]: 0.025 µg/mL (≈ 0.0752 µM)
- ED50 [9]: 0.5 mg/kg
- ED50 [10]: 45 mg/kg
- ED50 [11]: 34 mg/kg
- ED50 [12]: 0.4 mg/kg
- MIC [17]: 0.4 µg/mL (≈ 1.2 µM)
- MIC [18]: 0.05 µg/mL (≈ 0.15 µM)
- MIC [19]: 0.2 µg/mL (≈ 0.602 µM)
- MIC [20]: 0.2 µg/mL (≈ 0.602 µM)
- MIC [21]: 0.05 µg/mL (≈ 0.15 µM)
- MIC [22]: 0.1 µg/mL (≈ 0.301 µM)

SMILES: C[C@H](N)C(=O)N[C@@H]1CCN(c2nc3c(cc2F)c(=O)c(C(=O)O)cn3C2CC2)C1.Cl.O
- solubility [1]: > 200000 µg/mL
- solubility [2]: > 200000 µg/mL
- solubility [3]: 70 µg/mL
- MIC [4]: 1.6 µg/mL
- MIC [5]: 3.1 µg/mL
- Cleavage [6]: 1 µg/mL
- MIC [7]: 0.8 µg/mL
- MIC [8]: 3.1 µg/mL
- ED50 [9]: 2 mg/kg
- ED50 [10]: 40 mg/kg
- ED50 [11]: 28 mg/kg
- ED50 [12]: 0.5 mg/kg
- ED50 [15]: 49 mg/kg
- ED50 [16]: 32 mg/kg
- MIC [17]: 6.3 µg/mL
- MIC [18]: 3.1 µg/mL
- MIC [19]: 3.1 µg/mL
- MIC [20]: 0.8 µg/mL
- MIC [21]: 0.8 µg/mL
- MIC [22]: 1.6 µg/mL
- solubility ([23]; water (aqueous)): > 200000 µg/mL
